Test results as given in publication PMC7993273 (Clinical and Translational Science, 2021).
Where “and” joins values, the source holds several entries; their conditions need not be identical. Equal values may be shown once.

Columns and labels:
[1] = Population PK model; assay type: in vivo, human
[2] = assay type: in vivo, human; conditions: 160 mg b.i.d.
Method in brief: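 Final population PK model built from 4,925 plasma samples from 632 healthy volunteers and B-cell malignancy patients, on oral doses of 20–320 mg q.d. or b.i.d. Plasma levels were measured by validated HPLC-MS/MS (LLOQ 1 ng/mL). Steady-state AUCss, Cmax,ss and Cmin,ss were simulated for repeated 160 mg b.i.d. dosing, comparing 5th/95th-percentile covariate values against a median-covariate typical patient.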

[3] = Exposure at the 480-mg dose in HVs, study BGB-3111-106; assay type: in vivo, human
[4] = cited from earlier work
[5] = oral, patients with B-cell malignancies

SMILES: C=CC(=O)N1CCC([C@@H]2CCNc3c(C(N)=O)c(-c4ccc(Oc5ccccc5)cc4)nn32)CC1 [zanubrutinib, Zanubrutinib]
- Ka, final model estimate (95% CI) ([1]; absorption rate constant): 0.526 (0.525, 0.526) 1/hour
- D1, bootstrap estimate median (2.5–97.5 percentiles) ([1]; bootstrap of 1,000 datasets): 1.114 (0.974, 1.265) hour
- IIV D1, bootstrap estimate median (2.5–97.5 percentiles) ([1]; bootstrap of 1,000 datasets): 62.2 (51.9, 72.4)
- IIV Q/F, bootstrap estimate median (2.5–97.5 percentiles) ([1]; bootstrap of 1,000 datasets): 103 (83.9, 118)
- IIV Vc/F, bootstrap estimate median (2.5–97.5 percentiles) ([1]; bootstrap of 1,000 datasets): 39.2 (25.9, 57.8)
- IIV Vp/F, bootstrap estimate median (2.5–97.5 percentiles) ([1]; bootstrap of 1,000 datasets): 80.4 (58.9, 94.6)
- IOV D1, bootstrap estimate median (2.5–97.5 percentiles) ([1]; bootstrap of 1,000 datasets): 62.2 (51.9, 72.4)
- IOV Vc/F, bootstrap estimate median (2.5–97.5 percentiles) ([1]; bootstrap of 1,000 datasets): 65.9 (49.4, 76.8)
- Ka, bootstrap estimate median (2.5–97.5 percentiles) ([1]; bootstrap of 1,000 datasets): 0.524 (0.481, 0.591) 1/hour
- Q/F, bootstrap estimate median (2.5–97.5 percentiles) ([1]; bootstrap of 1,000 datasets): 25.6 (19.9, 32.3) L/hour
- Vc/F, bootstrap estimate median (2.5–97.5 percentiles) ([1]; bootstrap of 1,000 datasets): 115 (88.4, 151) L
- Vp/F, bootstrap estimate median (2.5–97.5 percentiles) ([1]; bootstrap of 1,000 datasets): 363 (274, 513) L
- CL/F (HV), bootstrap estimate median (2.5–97.5 percentiles) ([1]; bootstrap of 1,000 datasets, healthy volunteers): 119 (110, 127) L/hour
- CL/F (patient), bootstrap estimate median (2.5–97.5 percentiles) ([1]; bootstrap of 1,000 datasets, patient): 169 (162, 178) L/hour
- effect of co-administration with PPIs and other ARAs on the PKs ([1]; covariate analysis, patients in clinical studies): did not appear to significantly impact
- D1, final model estimate (95% CI) ([1]; duration of zero-order absorption into the depot compartment): 1.13 hour and 1.128 (1.125, 1.131) hour
- coefficient of variance of elimination t 1/2 ([1]; final population PK model): 40.0%
- CL/F (HV), final model estimate (95% CI) ([1]; healthy volunteers): 118 (107, 130) L/hour
- Q/F, final model estimate (95% CI) ([1]; human, in vivo): 26.5 L/hour and 26.5 (26.3, 26.7) L/hour
- Vc/F, final model estimate (95% CI) ([1]; human, in vivo): 112 L and 112 (111, 113) L
- Vp/F, final model estimate (95% CI) ([1]; human, in vivo): 345 L and 345 (343, 347) L
- half-life ([1]; human, plasma, oral): 3.44 h
- IIV D1, final model estimate (95% CI) ([1]; interindividual variability): 62.3 (57.1, 67.1)
- IIV Q/F, final model estimate (95% CI) ([1]; interindividual variability): 102 (97.8, 106)
- IIV Vc/F, final model estimate (95% CI) ([1]; interindividual variability): 37.1 (NA, 53.1)
- IIV Vp/F, final model estimate (95% CI) ([1]; interindividual variability): 86.4 (71.3, 99.3)
- IIV estimated for CL/F ([1]; interindividual variability): 36.7%
- IIV estimated for Vc/F ([1]; interindividual variability): 37.1%
- IOV Vc/F, final model estimate (95% CI) ([1]; interoccasion variability): 67.5 (66.8, 68.3)
- absorption rate constant ([1]; typical patient with ALT of 18 U/L): 0.526 hour^‐1
- CL/F (patient), final model estimate (95% CI) ([1]; typical patient with B-cell malignancy, ALT 18 U/L): 170 L/hour and 170 (169, 170) L/hour
- magnitude of effect of ALT on AUCss [2]: < 15%
- magnitude of effect of ALT on Cmax,ss [2]: < 10%
- magnitude of effect of ALT on Cmin,ss [2]: < 30%
- AUC ([2]; human, plasma, oral, 160 mg, total daily AUC, typical patient): 1890 ng·h/mL
- dose dependence of exposure at the 480-mg dose [3]: less than dose‐proportional increase in exposure
- systemic accumulation after multiple-dose administration ([4]; 40 mg to 320 mg q.d. and 160 mg b.i.d.): limited systemic accumulation
- dose dependence of Cmax and AUC0–∞ ([4]; doses from 40 mg to 320 mg): dose‐proportional increase
- mean terminal elimination half-life (t 1/2) [4, 5]: 2 to 4 h
- median time to peak plasma concentration (Tmax) [4, 5]: 2 h
